Our source for the EC50, inhibition and Activity values is ChEMBL document CHEMBL3046889, “Structure-activity relationships of phenylcyclohexene and biphenyl antitubulin compounds against plant and mammalian cells” (Bioorg Med Chem Lett, 2001).

The subject of test [1] is Nicotiana tabacum. In words: Inhibition of Nicotiana tabacum (tobacco) root growth assessed as inhibition of root elongation. The format is functional, organism-based. The procedure, abridged: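 In vitro tobacco root growth assay on germinating seeds; root elongation scored, EC50 derived.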
Another test deals with HCT-116. In words: Antitumor activity against Homo sapiens (human) HCT116 cells. The format is functional, cell-based. The procedure, abridged: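 Cytotoxicity toward human HCT116 colon cancer cells measured by sulforhodamine B assay in 96-well format.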
Test [2] concerns Tubulin (Bos taurus). In words: Inhibition of Bos taurus (bovine) brain tubulin polymerization at 200 uM.
For test [3], the system named is Nicotiana tabacum. In words: Mitotic arrest in Nicotiana tabacum (tobacco) root suspension-cultured cells assessed as accumulation of cells in metaphase by cytological staining assay. In kind it is functional. The procedure, abridged:
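Suspension-cultured tobacco cells were treated with the compound, and their chromosomes were cytologically stained. The read-out was mitotic index, meaning the fraction of cells in mitosis, with arrest scored as cells accumulating in metaphase.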

For test [4], the system named is Tubulin (Bos taurus). In words: Displacement of [3H]colchicine from Bos taurus (bovine) brain tubulin by competition assay. A general note: Loss of bound radioactivity is the signal in a displacement assay; it reports binding, not function.

SMILES strings stand for the structures. Calls of active or inactive are those of the source. The calls are words filed in the database; no cut-off is given here.

Broadly, the EC50 is the concentration needed to bring the measured effect to its halfway point. `O=[N+]([O-])[C@@H]1CC=CC[C@H]1c1ccccc1` (mixture of isomers): the EC50 with Nicotiana tabacum [1] (Nicotiana tabacum) is over 100 µM; with HCT-116 (Homo sapiens, HCT-116), 174 µM.
On to `COc1ccc([C@H]2CC=CC[C@@H]2C#N)c(OC)c1OC` (single isomer, unassigned; enantiomer II), for which the EC50 in the test with Nicotiana tabacum [1] was determined as 7.17 µM; with HCT-116 (hct-116), 47 µM.
The like results for `COc1ccc([C@@H]2CC=CC[C@H]2[N+](=O)[O-])c(OC)c1OC` (racemic) [listing 1 of 2 here] were, in that order, 0.27 µM and 85 µM.
As to `COc1ccc(-c2ccccc2[N+](=O)[O-])c(OC)c1OC`, the EC50 was 52 µM in the test with Nicotiana tabacum [1] (Nicotiana tabacum) and 19.6 µM in the test on HCT-116 (Homo sapiens, HCT-116).
Regarding `COc1ccc([C@@H]2CC=CC[C@H]2[N+](=O)[O-])c(OC)c1OC` (single isomer, unassigned; enantiomer I), the EC50 was 0.1 µM in the test with Nicotiana tabacum [1] and 79 µM in the test with HCT-116 (hct-116).
`COc1ccc([C@@H]2CC=CC[C@H]2[N+](=O)[O-])c(OC)c1OC` (single isomer, unassigned): the EC50 is 1.96 µM in the test with Nicotiana tabacum [1] and 71 µM with HCT-116 (Homo sapiens, HCT-116).
Consider `COc1ccc([C@H]2CC=CC[C@@H]2C#N)c(OC)c1OC` (single isomer, unassigned; enantiomer I), for which the EC50 was determined as 0.667 µM in the test with Nicotiana tabacum [1] and 136 µM with HCT-116 (hct-116).
For `COc1ccc(-c2ccc(OC)c(OC)c2OC)c([N+](=O)[O-])c1`, the EC50 with Nicotiana tabacum [1] (Nicotiana tabacum) is over 100 µM; with HCT-116 (Homo sapiens, HCT-116) it was 2.65 µM.
Consider `COc1ccc(C2CC=CCC2C#N)c(OC)c1OC` (mixture of isomers), for which the EC50 turned out to be 2.29 µM with Nicotiana tabacum [1] (Nicotiana tabacum) and 113 µM in the test on HCT-116 (Homo sapiens, HCT-116). In the test on Tubulin (Bos taurus) [2], the inhibition result was “Active”.
With `COc1ccc(-c2ccc(OC)c(OC)c2OC)c(C)c1`, the EC50 is over 100 µM in the test with Nicotiana tabacum [1] (Nicotiana tabacum) and 0.78 µM in the test on HCT-116 (Homo sapiens, HCT-116).
Turning to `COc1cc2c(c(OC)c1OC)-c1ccc(OC)c(=O)cc1[C@@H](NC(C)=O)CC2` [COLCHICINE], the EC50 with Nicotiana tabacum [1] (Nicotiana tabacum) worked out at 356 µM; in the test on HCT-116 (Homo sapiens, HCT-116), 0.02 µM. For the same compound, the result in the test with Nicotiana tabacum [3] was Active.
With `COc1ccc([C@@H]2CC=CC[C@H]2[N+](=O)[O-])c(OC)c1OC` (racemic) [listing 2 of 2 here], the outcome in the test with Nicotiana tabacum [3] was Active. The inhibition entry in the test on Tubulin (Bos taurus) [2] and with Tubulin (Bos taurus) [4] was “Active” in each case.
For the compound `COc1ccc(-c2ccc(OC)c(OC)c2OC)cc1` [2,3,4,4'-TETRAMETHOXYBIPHENYL], the EC50 in the test on Nicotiana tabacum [1] (Nicotiana tabacum) is over 100 µM; with HCT-116 (Homo sapiens, HCT-116), 1.52 µM.
The like results for `COc1ccc(-c2ccccc2C#N)c(OC)c1OC` were, in that order, over 100 µM and 13.8 µM.
As to `COc1cccc([C@@H]2CC=CC[C@H]2[N+](=O)[O-])c1` (racemic), the 50% effective concentration (EC50) with Nicotiana tabacum [1] (Nicotiana tabacum) came to 3.78 µM; in the test with HCT-116 (Homo sapiens, HCT-116), 143 µM.
`COc1ccc([C@H]2CC=CC[C@H]2C#N)c(OC)c1OC` (single isomer, unassigned) returned an EC50 in the test with HCT-116 (hct-116) of 142 µM.
`COc1ccc([C@H]2CC=CC[C@H]2C#N)c(OC)c1OC` (single isomer, unassigned; enantiomer II): the results for the EC50 in the test with Nicotiana tabacum [1] (Nicotiana tabacum) and with HCT-116 (hct-116) were over 25 µM and 45 µM, respectively.
On to `COc1ccc(-c2ccc(OC)c(OC)c2OC)c(C#N)c1`, for which the 50% effective concentration (EC50) with Nicotiana tabacum [1] (Nicotiana tabacum) is over 100 µM; in the test with HCT-116 (Homo sapiens, HCT-116), 0.58 µM.
